Inhibition data for 15 compounds are collected here from PubChem BioAssay AID1800 (The Scripps Research Institute Molecular Screening Center, 2009).

Screen size: about 290,000 compounds; about 1,600 (0.55%) were called active. For the sample, actives were picked, then their nearest neighbours and some compounds at random. A number with no mark means an inactive call.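 The calls were made as follows: active = inhibition above the mean of all tested compounds plus 3 SD, set per campaign (cut at about 35% in these data); inactive = the rest.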

For the experiment, the system named is Hepatitis C virus NS3 helicase. Kind of experiment: inhibitors of HCV NS3 helicase, primary screen, biochemical, Cy5 molecular beacon fluorescence (AID 1800).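 Also: 0% = DMSO wells and 100% = thioflavine S control wells.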 As to conditions: NS3 helicase DNA unwinding, at 10.9 µM, stronger effect = higher value. The procedure, abridged:
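test system = hepatitis C virus NS3 helicase domain fragment enzyme | reagent = annealed dual-labelled DNA beacon duplex, ATP-started | times = 1 h at 25 °C | detection = Cy5 fluorescence, 0 and 60 min reads | read-out basis = percent inhibition from t60/t0 fluorescence ratio | control set = DMSO and thioflavine S | replication = one well per compound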
A word on the inhibition: it is the drop in the measured response relative to a control, in per cent. `O=C1CC(=O)N(Cc2ccccc2)C(=O)N1CCCCCCN1C(=O)CC(=O)N(Cc2ccccc2)C1=O`: the inhibition is 41.5% (active).

As for `CC(C)n1c(=O)c(C=Nc2ccc(Br)cc2)c(O)n(Cc2ccco2)c1=O`, the inhibition was 45.5% (active).

Consider `CN(C)CCCN=Cc1c(O)n(Cc2ccco2)c(=O)[nH]c1=O`, for which the inhibition was 16.9%.

With `CC(C)(C)c1ccc(CN2C(=O)CN=C(c3ccccc3)c3ccccc32)cc1`, the inhibition is 14.7%.

As for `CCN(CC)C(=O)Oc1ccc(NC(=O)N2CCOCC2)cc1`, the inhibition was 4.52%.

Regarding `O=C(CN1CCCC1=O)NCCc1ccccc1`, the inhibition was 0.89%.

As to `COc1ccc(N2C(=O)/C(=C/c3ccco3)C(=O)NC2=S)cc1`, the inhibition is 58.9% (active).

As to `Cc1cc(C)cc(NC(=S)NC2CC3CCCC(C2)N3Cc2cccs2)c1` (stereo not given), the inhibition is -48.3%.

Turning to `COc1cccc(N2C(=O)NC(=O)/C(=C\c3cn(C)c4ccccc34)C2=O)c1`, the inhibition was -1.98%.

Consider `CC1(C)Cc2c(C#N)c(N3CCNCC3)nc(-c3ccco3)c2CS1`, for which the inhibition was -44.9%.

Consider `Cc1ccc(S(=O)(=O)N(C)c2ccc(C(=O)NCC3(N(C)C)CCCCC3)cc2)cc1`, for which the inhibition was -37.1%.

On to `Cc1ccc(C2CN(C)CC2C(=O)c2ccc(F)cc2)cc1` (stereo not given), for which the inhibition was -2.19%.

Regarding `COc1cc2nc(N3CCN(C(=O)[C@@H]4CCCO4)CC3)nc(N)c2cc1OC`, the inhibition is -0.76%.

On to `COc1ccc(CN2C(=O)NC(=O)/C(=C\c3ccc(OC)c(OC)c3OC)C2=O)cc1`, for which the inhibition is 21.5%.

For the compound `CN(C)CCN(CC1CCCN(Cc2ccccc2F)C1)C(=O)Cc1ccc(F)c(F)c1` (stereo not given), the inhibition is -18.8%.
